{"source": "paper PMC6032921", "about": "(Acta Physiologica (Oxford, England), 2018)", "key": {"[1]": {"conditions": "list of hypothermia‐inducing TRPV1 antagonists; cited from earlier work"}, "TRPV1 [2]": {"system": "TRPV1", "conditions": "cited from earlier work"}, "rat TRPV1 channels [3]": {"molecular_target": "T1, rat TRPV1 channels (Rattus norvegicus, UniProt O35433)", "T1 sequence (O35433 whole entry)": "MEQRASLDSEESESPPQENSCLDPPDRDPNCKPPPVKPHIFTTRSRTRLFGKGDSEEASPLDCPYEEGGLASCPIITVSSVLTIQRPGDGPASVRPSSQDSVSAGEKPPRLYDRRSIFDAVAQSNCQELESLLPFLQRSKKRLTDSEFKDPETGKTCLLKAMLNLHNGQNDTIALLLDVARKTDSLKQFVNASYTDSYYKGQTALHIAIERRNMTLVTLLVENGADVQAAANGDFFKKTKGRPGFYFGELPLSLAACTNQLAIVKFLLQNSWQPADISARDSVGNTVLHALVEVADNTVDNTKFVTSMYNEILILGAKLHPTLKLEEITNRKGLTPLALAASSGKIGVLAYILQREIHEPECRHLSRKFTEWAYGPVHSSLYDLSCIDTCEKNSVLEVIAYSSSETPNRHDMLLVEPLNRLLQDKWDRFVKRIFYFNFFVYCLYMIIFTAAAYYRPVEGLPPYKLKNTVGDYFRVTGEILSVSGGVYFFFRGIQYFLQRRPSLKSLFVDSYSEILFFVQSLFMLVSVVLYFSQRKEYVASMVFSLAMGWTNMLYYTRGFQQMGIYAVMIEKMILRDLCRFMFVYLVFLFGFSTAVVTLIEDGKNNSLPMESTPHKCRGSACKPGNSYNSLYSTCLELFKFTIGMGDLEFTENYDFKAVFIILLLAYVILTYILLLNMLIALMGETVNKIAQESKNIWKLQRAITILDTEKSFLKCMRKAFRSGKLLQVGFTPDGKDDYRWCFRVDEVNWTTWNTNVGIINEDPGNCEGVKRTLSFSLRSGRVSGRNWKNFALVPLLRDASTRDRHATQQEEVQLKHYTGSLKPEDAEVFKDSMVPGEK", "conditions": "cited from earlier work"}, "rats [4]": {"system": "rats", "conditions": "cited from earlier work"}, "rats [5]": {"system": "rats", "conditions": "rat models of inflammatory pain and heat hyperalgesia; cited from earlier work"}, "rat TRPV1 channels [6]": {"molecular_target": "T1, rat TRPV1 channels", "test": "^45Ca^2+ uptake assay with scintillation counter, CHO cells expressing rat TRPV1", "type": "cell-based", "conditions": "pH 5.0", "procedure,_shortened": "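CHO cells stably expressing rat TRPV1 were seeded 2 days before the assay (20,000 cells/well). Cells were exposed for 2 min at room temperature to test compound (200 pmol L⁻¹ to 4 μmol L⁻¹) with capsaicin (500 nmol L⁻¹) in HBSS pH 7.4 with BSA and HEPES, or with compound in MES buffer pH 5.0 with 30 mmol L⁻¹ HEPES. ⁴⁵Ca²⁺ (10 μCi mL⁻¹ final) was added for 2 min, cells were washed, and uptake was measured by scintillation counting.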"}, "Trpv1 ^−/− mice [7]": {"system": "Trpv1 ^−/− mice", "test": "Abdominal T b in Trpv1 −/− mice, telemetry, i.g. gavage", "type": "in vivo, mouse", "conditions": "30 mg kg^−1 i.g."}, "Trpv1 ^−/− mice [8]": {"system": "Trpv1 ^−/− mice", "test": "Abdominal T b in Trpv1 −/− mice, telemetry, i.p. catheter", "type": "in vivo, mouse", "conditions": "10 mg kg^−1 i.p."}, "TRPV1 [9]": {"system": "TRPV1", "conditions": "cited from earlier work; for effect on TRPV1 activation by protons in vitro: ref Lehto et al 16"}, "Trpv1 ^+/+ mice [10]": {"system": "Trpv1 ^+/+ mice", "test": "Abdominal T b in Trpv1 +/+ mice, telemetry, i.p. catheter", "type": "in vivo, mouse", "conditions": "10 mg kg^−1 i.p.", "procedure,_shortened": "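Mice of both sexes (18‐27 g) were habituated to wire‐mesh confiners for 8 days. Under ketamine‐xylazine they were implanted intraperitoneally with a telemetry transmitter and a saline‐filled catheter, and tested 3‐6 days later. Test compound (0.75 mg mL⁻¹ in saline with 5% Tween‐80, warmed to 37°C) was given as a 10 mg kg⁻¹ bolus (~13 mL kg⁻¹) via the catheter, versus vehicle. Abdominal T_b was analysed by 2‐way ANOVA with Fisher's LSD.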"}, "Trpv1 ^+/+ mice [11]": {"system": "Trpv1 ^+/+ mice", "test": "Abdominal T b in Trpv1 +/+ mice, telemetry, i.g. gavage", "type": "in vivo, mouse", "conditions": "30 mg kg^−1 i.g., at 140 minutes"}, "human TRPV1 channels": {"molecular_target": "human TRPV1 channels (Homo sapiens, UniProt Q8NER1)", "sequence (Q8NER1 whole entry)": "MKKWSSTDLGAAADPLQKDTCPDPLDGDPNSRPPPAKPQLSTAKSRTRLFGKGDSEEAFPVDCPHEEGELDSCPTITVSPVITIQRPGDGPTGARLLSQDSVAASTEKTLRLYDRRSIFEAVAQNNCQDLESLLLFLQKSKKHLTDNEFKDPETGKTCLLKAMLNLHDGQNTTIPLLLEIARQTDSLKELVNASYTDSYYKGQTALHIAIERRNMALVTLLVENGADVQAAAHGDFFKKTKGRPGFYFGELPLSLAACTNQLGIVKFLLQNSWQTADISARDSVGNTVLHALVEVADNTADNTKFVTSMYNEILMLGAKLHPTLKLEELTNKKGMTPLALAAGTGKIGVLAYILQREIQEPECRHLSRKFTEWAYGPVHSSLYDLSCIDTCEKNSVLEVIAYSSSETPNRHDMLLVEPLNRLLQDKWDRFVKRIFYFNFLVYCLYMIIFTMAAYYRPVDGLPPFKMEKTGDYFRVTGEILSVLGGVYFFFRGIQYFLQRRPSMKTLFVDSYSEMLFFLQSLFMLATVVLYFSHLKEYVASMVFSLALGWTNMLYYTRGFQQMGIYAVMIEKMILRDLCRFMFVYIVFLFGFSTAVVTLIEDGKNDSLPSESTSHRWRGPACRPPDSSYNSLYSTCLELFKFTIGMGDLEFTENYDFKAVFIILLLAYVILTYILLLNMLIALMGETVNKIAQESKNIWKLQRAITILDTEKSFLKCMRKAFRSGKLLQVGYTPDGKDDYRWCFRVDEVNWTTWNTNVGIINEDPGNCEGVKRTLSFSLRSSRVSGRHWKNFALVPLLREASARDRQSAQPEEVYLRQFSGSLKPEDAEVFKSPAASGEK", "conditions": "cited from earlier work"}, "humans": {"system": "humans", "conditions": "clinical trial in humans; cited from earlier work"}, "corneal TRPV1 channels": {"molecular_target": "corneal TRPV1 channels (Rattus norvegicus, UniProt O35433)", "sequence (O35433 whole entry)": "as the sequence (O35433 whole entry) above", "test": "Eye‐wiping test after intra‐abdominal RTX desensitization", "type": "in vivo", "conditions": "rats desensitized with RTX 20 μg kg^−1 i.p.", "procedure,_shortened": "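This test was done 6‐16 days after i.p. RTX (20 μg kg⁻¹) or vehicle pre‐treatment of rats. Counts were compared between desensitized and sham‐desensitized rats by […] 2‐tailed Student's t test.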"}}}
{"smiles": "CC(C)(C)c1ccc(CNC(=S)NCc2ccc(NS(C)(=O)=O)c(F)c2)cc1", "note": "[JYL1421]", "values": [{"measurement": "effect on deep body temperature (T b)", "setting": "[1]", "value": "cause hypothermia"}, {"measurement": "TRPV1 agonistic or capsaicin‐potentiating activity", "setting": "TRPV1 [2]", "value": "showed no TRPV1 agonistic or capsaicin‐potentiating activity"}]}
{"smiles": "Oc1cc2c(cc1O)CN(C(=S)NCCc1ccc(Cl)cc1)CCC2", "note": "[capsazepine]", "values": [{"measurement": "effect on proton activation of TRPV1", "setting": "rat TRPV1 channels [3]", "value": "no allosteric effect on proton activation"}, {"measurement": "effect on T b in rats", "setting": "rats [4]", "value": "does not affect T b in rats"}, {"measurement": "efficacy in pain models", "setting": "rats [5]", "value": "efficacious"}]}
{"smiles": "O=C(NCc1ccc(C(F)(F)F)cc1)Nc1cccc2cnccc12", "note": "[A‐425619, 1‐isoquinolin‐5‐yl‐3‐(4‐trifluoromethyl‐benzyl)‐urea]", "values": [{"measurement": "effect on deep body temperature (T b)", "setting": "[1]", "value": "cause hypothermia"}, {"measurement": "TRPV1 agonistic or capsaicin‐potentiating activity", "setting": "TRPV1 [2]", "value": "showed no TRPV1 agonistic or capsaicin‐potentiating activity"}]}
{"smiles": "O=C(/C=C/c1ccc(C(F)(F)F)nc1N1CCCCC1)Nc1cccc2c1CC(O)CC2", "note": "(centres unmarked) [AMG0347]", "values": [{"measurement": "effect on deep T b in rats", "setting": "rats [4]", "value": "increase deep T b in rats"}]}
{"smiles": "FC(F)(F)c1ccc(-c2cc(Nc3ccc4ncsc4c3)ncn2)c(NCC2CCCCC2)c1", "note": "[AMG7905]", "values": [{"measurement": "effect on ^45Ca^2+ influx in the proton activation mode", "setting": "rat TRPV1 channels [6]", "value": "concentration‐dependent potentiation"}, {"measurement": "effect on T b", "setting": "Trpv1 ^−/− mice [7]", "value": "did not cause hypothermia"}, {"measurement": "effect on T b", "setting": "Trpv1 ^−/− mice [8]", "value": "neither A‐1165901 nor AMG7905 had any effect on T b"}, {"measurement": "effect on TRPV1 activation by protons in vitro", "setting": "TRPV1 [9]", "value": "potentiated TRPV1 activation by protons in vitro"}, {"measurement": "drop in T b compared to vehicle", "setting": "Trpv1 ^+/+ mice [10]", "value": "> 2", "unit": "°C"}, {"measurement": "effect on deep body temperature (T b)", "setting": "[1]", "value": "cause hypothermia"}, {"measurement": "biggest intertreatment difference in T b (hypothermia vs vehicle)", "setting": "Trpv1 ^+/+ mice [11]", "value": 7.8, "unit": "°C"}, {"measurement": "TRPV1 agonistic or capsaicin‐potentiating activity", "setting": "TRPV1 [2]", "value": "showed no TRPV1 agonistic or capsaicin‐potentiating activity"}]}
{"smiles": "Cc1ccc(N2c3cccc(C(=O)Nc4ccc(OCC(F)(F)F)nc4)c3OC[C@@H]2CO)nc1", "note": "[JTS‐653, (3S)‐3‐(hydroxymethyl)‐4‐(5‐methylpyridin‐2‐yl)‐N‐[6‐(2,2,2‐trifluoroethoxy)pyridin‐3‐yl]‐3,4‐dihydro‐2H‐benzo[b][1,4]oxazine‐8‐carboxamide]", "values": [{"measurement": "effect on proton‐induced activation of TRPV1", "setting": "rat TRPV1 channels [3]", "value": "potently block proton‐induced activation"}, {"measurement": "effect on proton‐induced activation of TRPV1", "setting": "human TRPV1 channels", "value": "potently block proton‐induced activation"}, {"measurement": "effect on T b in rats", "setting": "rats [4]", "value": "cause hyperthermia in rats"}]}
{"smiles": "O=C(/C=C/c1ccc(C(F)(F)F)cc1N1CCCCC1)Nc1cccc2c1C[C@H](O)C2", "note": "[AMG8562, (R, E)‐N‐(2‐hydroxy‐2,3‐dihydro‐1H‐inden‐4‐yl)‐3‐(2‐(piperidin‐1‐yl)‐4‐(trifluoromethyl)phenyl)‐acrylamide]", "values": [{"measurement": "effect on TRPV1 activation by protons in vitro", "setting": "TRPV1 [9]", "value": "potentiated TRPV1 activation by protons in vitro"}, {"measurement": "effect on deep body temperature (T b)", "setting": "[1]", "value": "cause hypothermia"}, {"measurement": "TRPV1 agonistic or capsaicin‐potentiating activity", "setting": "TRPV1 [2]", "value": "showed no TRPV1 agonistic or capsaicin‐potentiating activity"}]}
{"smiles": "O=C(Nc1ccc(C(F)(F)F)cn1)N1CC=C(c2ncc([C@H](O)CO)cc2Cl)CC1", "note": "[V116517, 4‐[3‐chloro‐5‐[(1S)‐1,2‐dihydroxyethyl]‐2‐pyridyl]‐N‐[5‐(trifluoromethyl)‐2‐pyridyl]‐3,6‐dihydro‐2H‐pyridine‐1‐carboxamide]", "values": [{"measurement": "effect on TRPV1 activation by protons", "setting": "TRPV1 [9]", "value": "potently blocking TRPV1 activation by protons"}, {"measurement": "effect on T b in humans", "setting": "humans", "value": "caused no hyperthermia"}, {"measurement": "effect on T b in rats", "setting": "rats [4]", "value": "causing hyperthermia in rats"}]}
{"smiles": "CC(=O)Nc1nc2c(Oc3cc(-c4ccc(C(F)(F)F)cc4)ncn3)cccc2s1", "note": "[AMG 517]", "values": [{"measurement": "effect on deep T b in rats", "setting": "rats [4]", "value": "increase deep T b in rats"}]}
{"smiles": "C=C(C)[C@]12C[C@@H](C)[C@@]34O[C@](Cc5ccccc5)(O[C@@H]1[C@@H]3C=C(COC(=O)Cc1ccc(O)c(OC)c1)C[C@]1(O)C(=O)C(C)=C[C@@H]41)O2", "note": "[RTX, resiniferatoxin]", "values": [{"measurement": "eye‐wiping response to topical RTX in desensitized vs sham‐desensitized rats", "setting": "corneal TRPV1 channels", "value": "no meaningful difference"}]}
{"smiles": "C=C(C)[C@]12C[C@@H](C)[C@@]34O[C@](Cc5ccccc5)(O[C@@H]1[C@@H]3C=C(COC(=O)Cc1cc(I)c(O)c(OC)c1)C[C@]1(O)C(=O)C(C)=C[C@@H]41)O2", "note": "[5′‐I‐RTX, 5′‐iodo‐resiniferatoxin]", "values": [{"measurement": "effect on deep body temperature (T b)", "setting": "[1]", "value": "cause hypothermia"}, {"measurement": "TRPV1 agonistic or capsaicin‐potentiating activity", "setting": "TRPV1 [2]", "value": "partial agonists"}]}
